Source: ChEMBL document CHEMBL2434965, “Lead optimization of an acylhydrazone scaffold possessing antiviral activity against Lassa virus” (Bioorg Med Chem Lett, 2013)
Activity calls are given as the source filed them. The rule behind the calls is not given here.

Tested on: Sabia virus
Experiment: Antiviral activity against Sabia virus pseudotype containing viral envelope
Assay type: functional
Conditions: not given
In short: (§1)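 Lentivirus-based pseudotypes bearing arenavirus envelope glycoprotein. Each run used three or four replicates per concentration, typically 7 to 14 concentrations spaced 0.25 to 0.7 log apart, up to 50 µM. EC50 per experiment came from a four-parameter one-site dose-response fit. Values across experiments were averaged as geometric means, with relative standard error given as SD/√n relative to the mean.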

| Compound | EC50 [nM] |
| --- | --- |
| C/C(=N\NC(=O)[C@@H]1C[C@H]1c1ccccc1)c1ccc(NC(=O)c2ccco2)cc1 | 130 |

Tested on: Lassa virus
Experiment: Antiviral activity against Lassa virus by plaque reduction assay
Assay type: functional, organism-based
Conditions: Mammarenavirus lassaense

| Compound | Activity |
| --- | --- |
| C/C(=N\NC(=O)[C@@H]1C[C@H]1c1ccccc1)c1ccc(NC(=O)c2ccco2)cc1 | Active |

Tested on: Lassa virus
Experiment: Antiviral activity against Lassa virus pseudotype containing envelope glycoprotein incorporated in lentivirus infected in human 293T/17 cells by luciferase reporter gene assay
Assay type: functional, organism-based
Conditions: Mammarenavirus lassaense, HEK-293T
In short: as §1

| Compound | EC50 [nM] |
| --- | --- |
| COc1cccc(/C(C)=N/NC(=O)C2CC2)c1 | > 50000 |
| C/C(=N\NC(=O)[C@@H]1C[C@H]1c1ccccc1)c1ccc(NC(=O)c2ccco2)cc1 | 0.34 |
| C/C(=N\NC(=O)[C@@H]1C[C@H]1c1ccccc1)c1ccccc1 (relative stereo) | 47 |
| C/C(=N\NC(=O)[C@@H]1C[C@H]1c1ccccc1)c1ccccc1Cl (relative stereo) | 320 |
| C/C(=N\NC(=O)[C@@H]1C[C@H]1c1ccccc1)c1ccc(Cl)cc1 (relative stereo) | 20 |
| C/C(=N\NC(=O)[C@@H]1C[C@H]1c1ccccc1)c1cccc(Br)c1 (relative stereo) | 56 |
| C/C(=N\NC(=O)[C@@H]1C[C@H]1c1ccccc1)c1ccc(Br)cc1 (relative stereo) | 470 |
| C/C(=N\NC(=O)[C@@H]1C[C@H]1c1ccccc1)c1cccc([N+](=O)[O-])c1 (relative stereo) | 250 |
| C/C(=N\NC(=O)[C@@H]1C[C@H]1c1ccccc1)c1ccc([N+](=O)[O-])cc1 (relative stereo) | 62 |
| C/C(=N\NC(=O)[C@@H]1C[C@H]1c1ccccc1)c1ccccc1O (relative stereo) | 570 |
| C/C(=N\NC(=O)[C@@H]1C[C@H]1c1ccccc1)c1cccc(O)c1 (relative stereo) | 94 |
| C/C(=N\NC(=O)[C@@H]1C[C@H]1c1ccccc1)c1ccc(O)cc1 (relative stereo) | 2.3 |
| COc1cccc(/C(C)=N/NC(=O)[C@@H]2C[C@H]2c2ccccc2)c1 (relative stereo) | 42 |
| COc1ccc(/C(C)=N/NC(=O)[C@@H]2C[C@H]2c2ccccc2)cc1 (relative stereo) | 4 |
| C/C(=N\NC(=O)[C@@H]1C[C@H]1c1ccccc1)c1cccc(C)c1 (relative stereo) | 58 |
| C/C(=N\NC(=O)[C@@H]1C[C@H]1c1ccccc1)c1ccc(C)cc1 (relative stereo) | 9 |
| C/C(=N\NC(=O)[C@@H]1C[C@H]1c1ccccc1)c1cccc(C)c1C (relative stereo) | 800 |

| Compound | EC50 [nM] |
| --- | --- |
| C/C(=N\NC(=O)[C@@H]1C[C@H]1c1ccccc1)c1ccc(C)cc1C (relative stereo) | 170 |
| C/C(=N\NC(=O)[C@@H]1C[C@H]1c1ccccc1)c1ccc(C)c(C)c1 (relative stereo) | 3.9 |
| C/C(=N\NC(=O)[C@@H]1C[C@H]1c1ccccc1)c1ccc(Cl)c(Cl)c1 (relative stereo) | 72 |
| COc1ccc(/C(C)=N/NC(=O)[C@@H]2C[C@H]2c2ccccc2)cc1OC (relative stereo) | 450 |
| C/C(=N\NC(=O)[C@@H]1C[C@H]1c1ccccc1)c1ccc(C2CCCCC2)cc1 (relative stereo) | 24 |
| C/C(=N\NC(=O)[C@@H]1C[C@H]1c1ccccc1)c1ccc(-c2ccccc2)cc1 (relative stereo) | 1.3 |
| CC(=O)Nc1ccc(/C(C)=N/NC(=O)[C@@H]2C[C@H]2c2ccccc2)cc1 (relative stereo) | 2.6 |
| C/C(=N\NC(=O)[C@@H]1C[C@H]1c1ccccc1)c1ccc(NC(=O)C2CC2)cc1 (relative stereo) | 2.1 |
| C/C(=N\NC(=O)[C@@H]1C[C@H]1c1ccccc1)c1cccc(NC(=O)c2cccs2)c1 (relative stereo) | 6300 |
| C/C(=N\NC(=O)[C@@H]1C[C@H]1c1ccccc1)c1ccc(NC(=O)c2ccc(Cl)s2)cc1 (relative stereo) | 0.95 |
| C/C(=N\NC(=O)[C@H]1C[C@@H]1c1ccccc1)c1ccc(NC(=O)c2ccco2)cc1 (relative stereo) | 0.34 |
| C/C(=N\NC(=O)[C@@H]1C[C@H]1c1ccc(C(C)(C)C)cc1)c1ccccc1 (relative stereo) | 15 |
| C/C(=N\NC(=O)[C@@H]1C[C@H]1c1ccc(C(C)(C)C)cc1)c1ccc(Cl)cc1 (relative stereo) | 6.6 |
| C/C(=N\NC(=O)[C@@H]1C[C@H]1c1ccccc1)c1ccc(F)cc1 (relative stereo) | 52 |
| C/C(=N\NC(=O)[C@@H]1C[C@H]1c1ccc(C(C)(C)C)cc1)c1ccc(F)cc1 (relative stereo) | 16 |
| C/C(=N\NC(=O)[C@@H]1C[C@H]1c1ccccc1)c1cccc(NC(=O)c2ccccc2F)c1 (relative stereo) | 9100 |
| C/C(=N\NC(=O)[C@@H]1C[C@H]1c1ccc(C(C)(C)C)cc1)c1cccc(NC(=O)c2ccccc2F)c1 (relative stereo) | 770 |

Tested on: Tacaribe virus
Experiment: Antiviral activity against Tacaribe virus pseudotype containing viral envelope
Assay type: functional, organism-based
Conditions: Mammarenavirus tacaribeense
In short: as §1

| Compound | EC50 [nM] |
| --- | --- |
| C/C(=N\NC(=O)[C@@H]1C[C@H]1c1ccccc1)c1ccc(NC(=O)c2ccco2)cc1 | 630 |

Tested on: Machupo mammarenavirus
Experiment: Antiviral activity against Machupo virus pseudotype containing viral envelope
Assay type: functional
Conditions: Mammarenavirus machupoense
In short: as §1

| Compound | EC50 [nM] |
| --- | --- |
| C/C(=N\NC(=O)[C@@H]1C[C@H]1c1ccccc1)c1ccc(NC(=O)c2ccco2)cc1 | 730 |

Tested on: Guanarito virus
Experiment: Antiviral activity against Guanarito virus pseudotype containing viral envelope
Assay type: functional
Conditions: Mammarenavirus guanaritoense
In short: as §1

| Compound | EC50 [nM] |
| --- | --- |
| C/C(=N\NC(=O)[C@@H]1C[C@H]1c1ccccc1)c1ccc(NC(=O)c2ccco2)cc1 | 120 |

Tested on: Junin virus
Experiment: Antiviral activity against Junin virus pseudotype containing viral envelope
Assay type: functional, organism-based
Conditions: Mammarenavirus juninense
In short: as §1

| Compound | EC50 [nM] |
| --- | --- |
| C/C(=N\NC(=O)[C@@H]1C[C@H]1c1ccccc1)c1ccc(NC(=O)c2ccco2)cc1 | 800 |
